ChEMBL document CHEMBL1144940 (J Med Chem, 2003)
Bridge positions count the residues as written; N and C are the ends. Square brackets hold non-standard residues; d marks the D form. Peptide text beside a SMILES is read from it. Pen = CC(C)(S)[C@H](N)C(=O)O; Nle = CCCC[C@H](N)C(=O)O

Legend:
Melanocortin receptor 4 [1] = biological target: T1, Melanocortin receptor 4 (Homo sapiens, UniProt P32245); test: Binding affinity against Melanocortin 4 receptor by gamma-MCH displacement.
Method in brief: (§1)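 Competition binding on intact HEK293 cells stably expressing the human receptor, seeded 50000 cells/well 48 h earlier. Lysates were gamma-counted. Ki came from competition curves; mean of duplicate experiments in triplicate.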

Melanocortin receptor 4 [2] = biological target: T1, Melanocortin receptor 4; test: Agonist activity against human Melanocortin 4 receptor at 10 uM
Melanocortin receptor 4 [3] = biological target: T1, Melanocortin receptor 4; test: Intracellular cAMP accumulation in Melanocortin 4 receptor functional assay.
Melanocortin receptor 5 [4] = biological target: T2, Melanocortin receptor 5 (Homo sapiens, UniProt P33032); test: Binding affinity against human Melanocortin 5 receptor by gamma-MCH displacement.; method in brief: as §1
T2 sequence (P33032 whole entry): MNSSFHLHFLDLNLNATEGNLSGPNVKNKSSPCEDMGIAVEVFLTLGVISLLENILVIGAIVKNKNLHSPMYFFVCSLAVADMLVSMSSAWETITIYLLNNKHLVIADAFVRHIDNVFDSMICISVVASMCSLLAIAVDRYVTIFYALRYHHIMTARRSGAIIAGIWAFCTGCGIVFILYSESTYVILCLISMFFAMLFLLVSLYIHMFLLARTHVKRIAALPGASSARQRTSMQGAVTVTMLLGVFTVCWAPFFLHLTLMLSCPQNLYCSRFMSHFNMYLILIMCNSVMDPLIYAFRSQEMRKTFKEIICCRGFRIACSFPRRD

Melanocortin receptor 5 [5] = biological target: T2, Melanocortin receptor 5; test: Intracellular cAMP accumulation in human Melanocortin 5 receptor functional assay.
Melanocortin receptor 3 [6] = biological target: T3, Melanocortin receptor 3 (Homo sapiens, UniProt P41968); test: Intracellular cAMP accumulation in human Melanocortin 3 receptor functional assay.
T3 sequence (P41968 whole entry): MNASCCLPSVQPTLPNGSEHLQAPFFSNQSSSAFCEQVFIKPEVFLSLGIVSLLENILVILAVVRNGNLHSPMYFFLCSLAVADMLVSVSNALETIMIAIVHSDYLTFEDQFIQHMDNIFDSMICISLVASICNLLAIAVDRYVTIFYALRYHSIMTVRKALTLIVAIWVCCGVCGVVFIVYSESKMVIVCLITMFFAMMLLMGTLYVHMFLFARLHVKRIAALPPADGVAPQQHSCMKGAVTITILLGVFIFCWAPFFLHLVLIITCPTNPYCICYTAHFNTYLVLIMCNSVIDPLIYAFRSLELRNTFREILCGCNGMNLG

Melanocortin receptor 3 [7] = biological target: T3, Melanocortin receptor 3; test: Binding affinity against human Melanocortin 3 receptor by gamma-MCH displacement.; method in brief: as §1
Melanocortin receptor 3 [8] = biological target: T3, Melanocortin receptor 3; test: Agonist activity against human Melanocortin 3 receptor at 10 uM

T1 sequence (P32245 whole entry): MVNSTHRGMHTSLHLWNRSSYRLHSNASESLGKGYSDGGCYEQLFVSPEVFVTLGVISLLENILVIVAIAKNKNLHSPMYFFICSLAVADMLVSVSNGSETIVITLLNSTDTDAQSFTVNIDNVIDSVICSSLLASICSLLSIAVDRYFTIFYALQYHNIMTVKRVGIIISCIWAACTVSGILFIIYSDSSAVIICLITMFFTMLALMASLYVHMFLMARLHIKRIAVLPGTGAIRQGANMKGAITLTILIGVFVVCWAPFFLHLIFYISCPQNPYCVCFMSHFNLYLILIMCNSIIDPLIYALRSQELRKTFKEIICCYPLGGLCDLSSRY

Compound: CCCC[C@H](NC(=O)[C@@H](NC(=O)[C@@H](N)Cc1ccc(O)cc1)C(C)C)C(=O)NCC(=O)N[C@@H](Cc1c[nH]cn1)C(=O)N[C@@H](Cc1ccccc1)C(=O)N[C@@H](CCCN=C(N)N)C(=O)N[C@@H](Cc1c[nH]c2ccccc12)C(=O)N[C@@H](CC(=O)O)C(=O)N[C@@H](CCCN=C(N)N)C(=O)N[C@@H](Cc1ccccc1)C(=O)NCC(N)=O
- Ki (Melanocortin receptor 4 [1]): 62 nM
- Activity (Melanocortin receptor 4 [2]): 105%

Compound: CC(C)[C@H](NC(=O)[C@@H](N)Cc1ccc(O)cc1)C(=O)N[C@@H]1C(=O)NCC(=O)N[C@@H](Cc2cnc[nH]2)C(=O)N[C@@H](Cc2ccccc2)C(=O)N[C@@H](CCCNC(=N)N)C(=O)N[C@@H](Cc2c[nH]c3ccccc23)C(=O)N[C@H](C(=O)N[C@@H](CCCNC(=N)N)C(=O)N[C@@H](Cc2ccccc2)C(=O)NCC(N)=O)CSSC1(C)C
- EC50 (Melanocortin receptor 4 [3]): > 10000 nM
- Ki (Melanocortin receptor 5 [4]): 1700 nM
- EC50 (Melanocortin receptor 5 [5]): > 10000 nM
- Ki (Melanocortin receptor 4 [1]): 12 nM
- EC50 (Melanocortin receptor 3 [6]): 400 nM
- Ki (Melanocortin receptor 3 [7]): 150 nM

Compound: CC(C)[C@H](NC(=O)[C@@H](N)Cc1ccc(O)cc1)C(=O)N[C@H]1CSSC[C@@H](C(=O)N[C@@H](CCCN=C(N)N)C(=O)N[C@@H](Cc2ccccc2)C(=O)NCC(N)=O)NC(=O)[C@H](Cc2c[nH]c3ccccc23)NC(=O)[C@H](CCCN=C(N)N)NC(=O)[C@H](Cc2ccccc2)NC(=O)[C@H](Cc2c[nH]cn2)NC(=O)CNC1=O
- EC50 (Melanocortin receptor 4 [3]): 9 nM
- Ki (Melanocortin receptor 5 [4]): 210 nM
- EC50 (Melanocortin receptor 5 [5]): 450 nM
- Ki (Melanocortin receptor 4 [1]): 22 nM
- EC50 (Melanocortin receptor 3 [6]): 36 nM
- Ki (Melanocortin receptor 3 [7]): 68 nM

Compound: CC(C)[C@H](NC(=O)[C@@H](N)Cc1ccc(O)cc1)C(=O)N[C@H]1CSSC(C)(C)[C@@H](C(=O)N[C@@H](CCCNC(=N)N)C(=O)N[C@@H](Cc2ccccc2)C(=O)NCC(N)=O)NC(=O)[C@H](Cc2c[nH]c3ccccc23)NC(=O)[C@H](CCCNC(=N)N)NC(=O)[C@H](Cc2ccccc2)NC(=O)[C@H](Cc2cnc[nH]2)NC(=O)CNC1=O (H-YVCGHFRW[Pen]RFG-NH2; disulfide 3-9)
- EC50 (Melanocortin receptor 4 [3]): > 10000 nM
- Ki (Melanocortin receptor 5 [4]): 480 nM
- EC50 (Melanocortin receptor 5 [5]): > 10000 nM
- Ki (Melanocortin receptor 4 [1]): > 10000 nM
- EC50 (Melanocortin receptor 3 [6]): > 10000 nM
- Ki (Melanocortin receptor 3 [7]): 480 nM

Compound: CC(C)[C@H](NC(=O)[C@@H](N)Cc1ccc(O)cc1)C(=O)N[C@H]1C(=O)NCC(=O)N[C@@H](Cc2c[nH]cn2)C(=O)N[C@H](Cc2ccccc2)C(=O)N[C@@H](CCCN=C(N)N)C(=O)N[C@@H](Cc2c[nH]c3ccccc23)C(=O)N[C@H](C(=O)N[C@@H](CCCN=C(N)N)C(=O)N[C@@H](Cc2ccccc2)C(=O)NCC(N)=O)CSSC1(C)C
- Activity (Melanocortin receptor 3 [8]): 77%

Compound: CCCC[C@H](NC(=O)[C@@H](NC(=O)[C@@H](N)Cc1ccc(O)cc1)C(C)C)C(=O)N[C@@H]1CSSC[C@@H](C(=O)N[C@@H](CCCNC(=N)N)C(=O)N[C@@H](Cc2ccccc2)C(=O)NCC(N)=O)NC(=O)[C@H](Cc2c[nH]c3ccccc23)NC(=O)[C@H](CCCNC(=N)N)NC(=O)[C@H](Cc2ccccc2)NC(=O)[C@H](Cc2cnc[nH]2)NC1=O
- EC50 (Melanocortin receptor 4 [3]): 360 nM
- Ki (Melanocortin receptor 5 [4]): 210 nM
- EC50 (Melanocortin receptor 5 [5]): 140 nM
- Ki (Melanocortin receptor 4 [1]): 1200 nM
- EC50 (Melanocortin receptor 3 [6]): 210 nM
- Ki (Melanocortin receptor 3 [7]): 1600 nM

Compound: CCCC[C@H](NC(=O)[C@@H](NC(=O)[C@@H](N)Cc1ccc(O)cc1)C(C)C)C(=O)NCC(=O)NC(C)(C)C(=O)N[C@@H](Cc1ccccc1)C(=O)N[C@@H](CCCN=C(N)N)C(=O)N[C@H](Cc1ccc2ccccc2c1)C(=O)N[C@@H](CC(=O)O)C(=O)N[C@@H](CCCN=C(N)N)C(=O)N[C@@H](Cc1ccccc1)C(=O)NCC(N)=O
- EC50 (Melanocortin receptor 4 [3]): > 10000 nM
- Ki (Melanocortin receptor 5 [4]): 120 nM
- EC50 (Melanocortin receptor 5 [5]): 1.8 nM
- Ki (Melanocortin receptor 4 [1]): 4800 nM
- EC50 (Melanocortin receptor 3 [6]): > 10000 nM
- Ki (Melanocortin receptor 3 [7]): 3400 nM

Compound: CCCC[C@H](NC(=O)[C@@H](NC(=O)[C@@H](N)Cc1ccc(O)cc1)C(C)C)C(=O)NCC(=O)N[C@@H](Cc1c[nH]cn1)C(=O)N[C@H](Cc1ccc2ccccc2c1)C(=O)N[C@@H](CCCN=C(N)N)C(=O)N[C@@H](Cc1c[nH]c2ccccc12)C(=O)N[C@@H](CC(=O)O)C(=O)N[C@@H](CCCN=C(N)N)C(=O)N[C@@H](Cc1ccccc1)C(=O)NCC(N)=O
- Ki (Melanocortin receptor 5 [4]): 1 nM
- EC50 (Melanocortin receptor 3 [6]): > 10000 nM
- Ki (Melanocortin receptor 3 [7]): 0.81 nM
- Activity (Melanocortin receptor 4 [2]): 100%

Compound: CCCC[C@H](NC(=O)[C@@H](NC(=O)[C@@H](N)Cc1ccc(O)cc1)C(C)C)C(=O)N[C@H]1CC(=O)NCCCC[C@@H](C(=O)N[C@@H](CCCN=C(N)N)C(=O)N[C@@H](Cc2ccccc2)C(=O)NCC(N)=O)NC(=O)[C@H](Cc2c[nH]c3ccccc23)NC(=O)[C@H](CCCN=C(N)N)NC(=O)[C@H](Cc2ccccc2)NC(=O)[C@H](Cc2c[nH]cn2)NC1=O
- EC50 (Melanocortin receptor 4 [3]): 340 nM
- Ki (Melanocortin receptor 5 [4]): 8.8 nM
- EC50 (Melanocortin receptor 5 [5]): 200 nM
- Ki (Melanocortin receptor 4 [1]): 9.6 nM
- EC50 (Melanocortin receptor 3 [6]): 240 nM
- Ki (Melanocortin receptor 3 [7]): 5.5 nM

Compound: CC(C)[C@H](NC(=O)[C@@H](N)Cc1ccc(O)cc1)C(=O)NC1CSSCC(C(=O)N[C@@H](CCCN=C(N)N)C(=O)N[C@@H](Cc2ccccc2)C(=O)NCC(N)=O)NC(=O)[C@H](Cc2c[nH]c3ccccc23)NC(=O)[C@H](CCCN=C(N)N)NC(=O)[C@@H](Cc2ccccc2)NC(=O)[C@H](Cc2c[nH]cn2)NC(=O)CNC1=O (stereo in doubt)
- EC50 (Melanocortin receptor 4 [3]): 250 nM
- Ki (Melanocortin receptor 5 [4]): > 3900 nM
- EC50 (Melanocortin receptor 5 [5]): > 10000 nM
- Ki (Melanocortin receptor 4 [1]): 460 nM
- EC50 (Melanocortin receptor 3 [6]): > 10000 nM
- Ki (Melanocortin receptor 3 [7]): > 10000 nM
- Activity (Melanocortin receptor 4 [2]): 46%

Compound: CCCC[C@H](NC(=O)[C@@H](NC(=O)[C@@H](N)Cc1ccc(O)cc1)C(C)C)C(=O)N[C@H]1CSSC[C@@H](C(=O)N[C@@H](CCCNC(=N)N)C(=O)N[C@@H](Cc2ccccc2)C(=O)NCC(N)=O)NC(=O)[C@H](Cc2c[nH]c3ccccc23)NC(=O)[C@H](CCCNC(=N)N)NC(=O)[C@H](Cc2ccccc2)NC(=O)[C@H](Cc2cnc[nH]2)NC1=O
- EC50 (Melanocortin receptor 4 [3]): 170 nM
- Ki (Melanocortin receptor 5 [4]): 27 nM
- EC50 (Melanocortin receptor 5 [5]): 3.2 nM
- Ki (Melanocortin receptor 4 [1]): 2.5 nM
- EC50 (Melanocortin receptor 3 [6]): 4.2 nM
- Ki (Melanocortin receptor 3 [7]): 6.8 nM

Compound: CCCC[C@H](NC(=O)[C@@H](NC(=O)[C@@H](N)Cc1ccc(O)cc1)C(C)C)C(=O)N[C@H]1CSSC[C@H](C(=O)N[C@@H](CCCN=C(N)N)C(=O)N[C@@H](Cc2ccccc2)C(=O)NCC(N)=O)NC(=O)[C@H](Cc2c[nH]c3ccccc23)NC(=O)[C@H](CCCN=C(N)N)NC(=O)[C@H](Cc2ccccc2)NC(=O)[C@H](Cc2c[nH]cn2)NC1=O
- EC50 (Melanocortin receptor 4 [3]): 83 nM
- Ki (Melanocortin receptor 5 [4]): 220 nM
- EC50 (Melanocortin receptor 5 [5]): 270 nM
- Ki (Melanocortin receptor 4 [1]): > 10000 nM
- EC50 (Melanocortin receptor 3 [6]): 39 nM
- Ki (Melanocortin receptor 3 [7]): 240 nM

Compound: CCCC[C@H](NC(=O)[C@@H](NC(=O)[C@@H](N)Cc1ccc(O)cc1)C(C)C)C(=O)N[C@@H]1C(=O)N[C@@H](Cc2c[nH]cn2)C(=O)N[C@@H](Cc2ccccc2)C(=O)N[C@@H](CCCN=C(N)N)C(=O)N[C@@H](Cc2c[nH]c3ccccc23)C(=O)N[C@H](C(=O)N[C@@H](CCCN=C(N)N)C(=O)N[C@@H](Cc2ccccc2)C(=O)NCC(N)=O)CSSC1(C)C (H-YV[Nle][Pen]HFRWCRFG-NH2; disulfide 4-9)
- EC50 (Melanocortin receptor 4 [3]): 200 nM
- Ki (Melanocortin receptor 5 [4]): 150 nM
- EC50 (Melanocortin receptor 5 [5]): 74 nM
- Ki (Melanocortin receptor 4 [1]): > 10000 nM
- EC50 (Melanocortin receptor 3 [6]): 19 nM
- Ki (Melanocortin receptor 3 [7]): 150 nM

Compound: CC(C)[C@H](NC(=O)[C@@H](N)Cc1ccc(O)cc1)C(=O)N[C@H]1CSSC[C@H](C(=O)N[C@@H](CCCN=C(N)N)C(=O)N[C@@H](Cc2ccccc2)C(=O)NCC(N)=O)NC(=O)[C@H](Cc2c[nH]c3ccccc23)NC(=O)[C@H](CCCN=C(N)N)NC(=O)[C@H](Cc2ccccc2)NC(=O)[C@H](Cc2c[nH]cn2)NC(=O)CNC1=O
- EC50 (Melanocortin receptor 4 [3]): > 10000 nM
- Ki (Melanocortin receptor 5 [4]): > 3900 nM
- EC50 (Melanocortin receptor 5 [5]): > 10000 nM
- Ki (Melanocortin receptor 4 [1]): > 10000 nM
- EC50 (Melanocortin receptor 3 [6]): > 10000 nM
- Ki (Melanocortin receptor 3 [7]): > 10000 nM
